Measurements taken from ChEMBL document CHEMBL4406881, “Design, synthesis and biological evaluation of benzoylacrylic acid shikonin ester derivatives as irreversible dual inhibitors of tubulin and EGFR” (Bioorg Med Chem, 2019).

Assays:
NCI-H1975 = experiment: Antiproliferative activity against human NCI-H1975 cells assessed as reduction in cell viability after 24 hrs by MTT assay; assay type: functional, cell-based; conditions: NCI-H1975, 24 h
Outline: (§1)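 MTT colorimetric assay. Cells in log phase in medium with 10% FBS were seeded at 10⁴ cells/well and left overnight at 37 °C, 5% CO₂ to reattach. Compounds were added at 0.1, 1, 10 and 100 μM in 10% FBS for 24 h. IC50 reported as mean ± SD of three independent experiments.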

NCI-H460 = experiment: Antiproliferative activity against human H460 cells assessed as reduction in cell viability after 24 hrs by MTT assay; assay type: functional, cell-based; conditions: NCI-H460, 24 h; outline: as §1
MCF7 = experiment: Antiproliferative activity against human MCF7 cells assessed as reduction in cell viability after 24 hrs by MTT assay; assay type: functional, cell-based; conditions: MCF7, 24 h; outline: as §1
[1] = Cytotoxicity against human LO2 cells assessed as reduction in cell viability after 24 hrs by MTT assay; assay type: cell-based, L02; outline: as §1
[2] = target: Epidermal growth factor receptor (Homo sapiens, UniProt P00533); experiment: Inhibition of C-terminal His-tagged N-terminal GST-tagged human EGFR (668 to 1210 residues) expressed in baculovirus infected Sf9 cells after 30 mins in presence of gamma-[32p-ATP] binding assay
A549 = experiment: Antiproliferative activity against human A549 cells assessed as reduction in cell viability after 24 hrs by MTT assay; assay type: functional, cell-based; conditions: A549, 24 h
HeLa = experiment: Antiproliferative activity against human HeLa cells assessed as reduction in cell viability after 24 hrs by MTT assay; assay type: functional, cell-based; outline: as §1
Tubulin (Homo sapiens) = Tubulin (Homo sapiens) (UniProt P68371+Q9H4B7+P0DPH7+P68366+Q13509+Q71U36+P04350+Q3ZCM7+P07437+P68363+Q9BQE3+Q6PEY2+Q13885+Q9BVA1+Q9BUF5); experiment: Inhibition of microtubule polymerization in human A549 cells assessed as polymerized tubulin expression at 1 uM after 24 hrs by immuno blot analysis; assay type: cell-based

Sequence of Epidermal growth factor receptor (P00533 whole entry, the tested form may be a part): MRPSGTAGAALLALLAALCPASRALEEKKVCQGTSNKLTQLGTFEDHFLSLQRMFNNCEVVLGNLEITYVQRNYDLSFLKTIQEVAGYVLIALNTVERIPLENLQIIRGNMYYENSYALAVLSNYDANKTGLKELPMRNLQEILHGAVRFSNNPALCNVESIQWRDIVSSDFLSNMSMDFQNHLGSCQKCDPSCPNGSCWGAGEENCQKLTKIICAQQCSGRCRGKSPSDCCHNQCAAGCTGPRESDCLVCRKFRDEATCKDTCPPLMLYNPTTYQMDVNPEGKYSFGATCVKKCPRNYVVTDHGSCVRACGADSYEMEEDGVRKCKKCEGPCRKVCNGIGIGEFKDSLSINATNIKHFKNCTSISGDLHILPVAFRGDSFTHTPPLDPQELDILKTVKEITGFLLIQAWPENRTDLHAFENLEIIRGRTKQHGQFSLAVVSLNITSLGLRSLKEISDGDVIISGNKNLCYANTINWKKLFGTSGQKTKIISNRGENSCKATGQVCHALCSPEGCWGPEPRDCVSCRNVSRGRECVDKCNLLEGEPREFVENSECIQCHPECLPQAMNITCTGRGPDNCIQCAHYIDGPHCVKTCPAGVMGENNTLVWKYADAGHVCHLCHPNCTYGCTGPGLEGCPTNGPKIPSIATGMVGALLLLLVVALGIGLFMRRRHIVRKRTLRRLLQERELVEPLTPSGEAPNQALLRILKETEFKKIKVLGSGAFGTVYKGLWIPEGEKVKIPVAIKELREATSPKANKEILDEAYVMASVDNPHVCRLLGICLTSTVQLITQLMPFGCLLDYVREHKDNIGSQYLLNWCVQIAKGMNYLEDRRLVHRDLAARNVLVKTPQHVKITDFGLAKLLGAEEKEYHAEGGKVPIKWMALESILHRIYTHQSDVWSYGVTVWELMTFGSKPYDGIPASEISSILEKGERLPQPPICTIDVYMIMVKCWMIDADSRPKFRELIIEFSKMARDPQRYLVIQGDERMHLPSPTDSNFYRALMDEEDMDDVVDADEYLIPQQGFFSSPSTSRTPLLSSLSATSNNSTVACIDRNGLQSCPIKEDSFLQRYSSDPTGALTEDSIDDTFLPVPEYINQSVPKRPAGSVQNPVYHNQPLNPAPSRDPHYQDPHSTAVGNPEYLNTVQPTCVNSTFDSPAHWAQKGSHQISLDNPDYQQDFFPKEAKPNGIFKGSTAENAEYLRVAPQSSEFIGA

Question: With `CC(C)=CC[C@@H](OC(=O)/C=C\C(=O)c1ccc(C)cc1Cl)C1=CC(=O)c2c(O)ccc(O)c2C1=O` as the molecule, how does the IC50 (NCI-H1975) read?
Answer: 9.56 µM

Question: What about the IC50 (NCI-H460) of the same molecule?
Answer: 8.16 µM

Question: And the IC50 (MCF7)?
Answer: 6.63 µM

Question: What about the CC50 at 24 h [1] of the same molecule?
Answer: > 100 µM

Question: And the IC50 [2]?
Answer: 0.105 µM

Question: And the IC50 (A549)?
Answer: 6.23 µM

Question: What about the IC50 (HeLa) of the same molecule?
Answer: 10.1 µM

Question: For `CN(C)C/C=C/C(=O)Nc1cc2c(Nc3ccc(F)c(Cl)c3)ncnc2cc1O[C@H]1CCOC1` [AFATINIB], which IC50 (NCI-H1975) is on record?
Answer: 5.55 µM

Question: What about the IC50 (NCI-H460) of the same molecule?
Answer: 6.14 µM

Question: And the IC50 (MCF7)?
Answer: 7.62 µM

Question: And the CC50 at 24 h [1]?
Answer: 25.3 µM

Question: What about the IC50 (HeLa) of the same molecule?
Answer: 6.39 µM

Question: For `CC(C)=CC[C@@H](OC(=O)/C=C\C(=O)c1ccc(C)c(Br)c1)C1=CC(=O)c2c(O)ccc(O)c2C1=O`, which IC50 (NCI-H1975) is on record?
Answer: 22.5 µM

Question: What about the IC50 (NCI-H460) of the same molecule?
Answer: 4.21 µM

Question: And the IC50 (MCF7)?
Answer: 14.3 µM

Question: What about the CC50 at 24 h [1] of the same molecule?
Answer: > 100 µM

Question: And the IC50 [2]?
Answer: > 0.15 µM

Question: And the IC50 (A549)?
Answer: 15.4 µM

Question: And the IC50 (HeLa)?
Answer: 17.2 µM

Question: With `CC(C)=CC[C@@H](OC(=O)/C=C\C(=O)c1ccc(C)c(C)c1)C1=CC(=O)c2c(O)ccc(O)c2C1=O` as the molecule, how does the IC50 (NCI-H1975) read?
Answer: 15.7 µM

Question: What about the IC50 (NCI-H460) of the same molecule?
Answer: 11.3 µM

Question: And the IC50 (MCF7)?
Answer: 14.3 µM

Question: What about the CC50 at 24 h [1] of the same molecule?
Answer: 88.4 µM

Question: And the IC50 [2]?
Answer: 0.119 µM

Question: And the IC50 (A549)?
Answer: 9.12 µM

Question: What about the IC50 (HeLa) of the same molecule?
Answer: 10.1 µM

Question: Which results are given for `CC(C)=CC[C@@H](OC(=O)/C=C\C(=O)c1ccc(Cl)cc1)C1=CC(=O)c2c(O)ccc(O)c2C1=O`?
Answer: IC50 (NCI-H1975): 11.8 µM; IC50 (NCI-H460): 11.7 µM; IC50 (MCF7): 9.62 µM; CC50 at 24 h [1]: > 100 µM; IC50 [2]: 0.0325 µM; IC50 (A549): 8.52 µM; IC50 (HeLa): 11.4 µM

Question: Which IC50 (NCI-H1975) does the source give for `CC(C)=CC[C@@H](OC(=O)/C=C\C(=O)c1ccc(Br)cc1)C1=CC(=O)c2c(O)ccc(O)c2C1=O` here?
Answer: 13.3 µM

Question: What about the IC50 (NCI-H460) of the same molecule?
Answer: 6.51 µM

Question: What about the IC50 (MCF7) of the same molecule?
Answer: 9.31 µM

Question: What about the CC50 at 24 h [1] of the same molecule?
Answer: > 100 µM

Question: And the IC50 [2]?
Answer: 0.12 µM

Question: What about the IC50 (A549) of the same molecule?
Answer: 9.19 µM

Question: What about the IC50 (HeLa) of the same molecule?
Answer: 8.02 µM

Question: Which results are given for `CC(C)=CC[C@@H](OC(=O)/C=C\C(=O)c1ccccc1)C1=CC(=O)c2c(O)ccc(O)c2C1=O`?
Answer: IC50 (NCI-H1975): 10.3 µM; IC50 (NCI-H460): 4.59 µM; IC50 (MCF7): 19.4 µM; CC50 at 24 h [1]: > 100 µM; IC50 [2]: > 0.15 µM; IC50 (A549): 7.51 µM; IC50 (HeLa): 17.6 µM

Question: Which IC50 (NCI-H1975) does the source give for `CC(C)=CC[C@@H](OC(=O)/C=C\C(=O)c1ccc(C)c(F)c1)C1=CC(=O)c2c(O)ccc(O)c2C1=O` here?
Answer: 7.25 µM

Question: And the IC50 (NCI-H460)?
Answer: 10.1 µM

Question: What about the IC50 (MCF7) of the same molecule?
Answer: 7.68 µM

Question: What about the CC50 at 24 h [1] of the same molecule?
Answer: > 100 µM

Question: What about the IC50 [2] of the same molecule?
Answer: 0.107 µM

Question: What about the IC50 (A549) of the same molecule?
Answer: 9.39 µM

Question: What about the IC50 (HeLa) of the same molecule?
Answer: 8.27 µM

Question: For `CC(=O)O[C@H]1C(=O)[C@@]2(C)[C@H]([C@H](OC(=O)c3ccccc3)[C@]3(O)C[C@H](OC(=O)[C@H](O)[C@@H](NC(=O)c4ccccc4)c4ccccc4)C(C)=C1C3(C)C)[C@]1(OC(C)=O)CO[C@@H]1C[C@@H]2O`, which fold change (FC) (Tubulin (Homo sapiens)) is on record?
Answer: 0.82
